Experimental data collected from several papers.
Organism: Staphylococcus aureus
Observed: microbial killing

| SMILES | technique | strain | time | notes | MBC |
| --- | --- | --- | --- | --- | --- |
| COc1cc(NC(C)CCCNC(=O)c2ccncc2C(=O)NCCCC(C)Nc2cc(OC)cc3ccc(C(C)(C)C)nc23)c2nc(C(C)(C)C)ccc2c1.Cl (stereo not drawn) |  | ATCC43300 MRSA |  | drug-resistant strain | 10 to 20 µg/mL |
| CCn1cc(C(=O)O)c(=O)c2cc(F)c(N3CCNCC3)cc21 | broth dilution | ATCC6538 |  |  | 2 µM |
| CCOC(=O)c1c(N)csc1-c1cn(-c2ccccc2)nc1-c1ccc(C)cc1 | broth dilution |  |  |  | 0.125 µg/mL |
| O=C(O)CN1C(=O)/C(=C/c2c3ccccc3c(-c3ccc(N(c4ccccc4)c4ccccc4)cc3)c3ccccc23)SC1=S | broth dilution | ATCC43300 |  |  | > 1000 µg/mL |
| N#CC(=Cc1ccccc1O)C1=NC(=O)C(=Cc2cn(-c3ccccc3)nc2-c2ccccc2)S1 | broth dilution |  |  |  | 0.5 µg/mL |
| CC(=O)NC[C@H]1CN(c2ccc(N3CCOCC3)c(F)c2)C(=O)O1 | broth dilution | MRSA NRS119 |  | drug-resistant strain | 64 µM |
| COc1c(C)c(OS(=O)(=O)c2ccc3ccccc3c2)c(C)c(OS(=O)(=O)c2ccc3ccccc3c2)c1C(=O)/C=C/c1ccccc1 | broth dilution | ATCC25923 |  |  | > 5000 µg/mL |
| COc1cc(NC(C)CCCNC(=S)NCCCC(C)Nc2cc(OC)cc3cccnc23)c2ncccc2c1.Cl.Cl (stereo not drawn) |  | ATCC43300 MRSA |  | drug-resistant strain | 10 to 20 µg/mL |
| CCCCCCCC(=O)Oc1c(C)c(O)c(C(=O)/C=C/c2ccccc2)c(OC)c1C | broth dilution | ATCC25923 |  |  | > 5000 µg/mL |
| CCCCCCCCCCCCCCCC#CC(=O)O |  |  |  |  | 15.6 µg/mL |
| COc1c(C)c(OC(=O)c2ccc(C)cc2)c(C)c(O)c1C(=O)/C=C/c1ccccc1 | broth dilution | ATCC25923 |  |  | > 5000 µg/mL |
| O=C1NC(=S)S/C1=C\c1ccc(-c2ccc(N(c3ccccc3)c3ccccc3)cc2)cc1 | broth dilution | ATCC43300 |  |  | > 1000 µg/mL |
| C=CCOc1c(C)c(O)c(C(=O)/C=C/c2ccccc2)c(OC)c1C | broth dilution | ATCC25923 |  |  | > 5000 µg/mL |
| O=C1NC(=S)N/C1=C\c1c2ccccc2c(-c2ccc(N(c3ccccc3)c3ccccc3)cc2)c2ccccc12 | broth dilution | ATCC6538 |  |  | > 1000 µg/mL |
| CC1CCN(CCCN2/C(=C/c3cc[n+](C)c4ccccc34)Sc3ccccc32)CC1.[I-] |  | ATCC29213 |  |  | 16 µg/mL |
| O=C(O)CN1C(=O)/C(=C/c2ccc(-c3ccc(N(c4ccccc4)c4ccccc4)cc3)cc2)NC1=S | broth dilution | ATCC25923 |  |  | 3.9 µg/mL |
| COc1c(C)c(OC(=O)c2ccccc2)c(C)c(O)c1C(=O)/C=C/c1ccccc1 | broth dilution | ATCC25923 |  |  | > 5000 µg/mL |
| O=C1NC(=S)S/C1=C\c1ccc(-c2ccc(N(c3ccccc3)c3ccccc3)cc2)c2ccccc12 | broth dilution | ATCC43300 |  |  | > 1000 µg/mL |
| CCCCCCCCCCCC(=O)Oc1c(C)c(O)c(C(=O)/C=C/c2ccccc2)c(OC)c1C | broth dilution | ATCC25923 |  |  | > 5000 µg/mL |
| O=C1NC(=S)N/C1=C\c1ccc(-c2ccc(N(c3ccccc3)c3ccccc3)cc2)cc1 | broth dilution | ATCC6538 |  |  | > 1000 µg/mL |
| O=C(O)c1cn(C2CC2)c2cc(N3CCNCC3)c(F)cc2c1=O | broth dilution |  |  |  | 0.5 µg/mL |
| O=C(O)CN1C(=O)/C(=C/c2ccc(-c3ccc(N(c4ccccc4)c4ccccc4)cc3)c3ccccc23)NC1=S | broth dilution | ATCC43300 |  |  | > 1000 µg/mL |
| COc1c(C)c(OC)c2c(c1C)OC(c1ccccc1)CC2=O (stereo not drawn) | broth dilution | ATCC25923 |  |  | > 5000 µg/mL |
| O=c1[nH]cc(F)c(=O)[nH]1 | broth dilution |  | 48 h |  | 1 µg/mL |
